Assay results taken from ChEMBL document CHEMBL4680340, “Discovery and structure activity relationship of glyoxamide derivatives as anti-hepatitis B virus agents” (Bioorg Med Chem, 2021).

How the values were obtained:
[1] = system: Hepatitis B virus; assay: Antiviral activity against Hepatitis B virus infected in human HePAD38 cells assessed as reduction in viral DNA replication incubated for 7 days by RT-PCR analysis; format: functional, organism-based; settings: HePAD38, 168 h; for EC90: time 7 day
Outline: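 HepAD38 cells seeded and held 2 days at 37 °C, 5% CO2, then washed with PBS; compounds added in duplicate at various concentrations in tetracycline-free medium (from 40 mM stocks). Day 7: total DNA extracted, HBV DNA quantified by real-time PCR; ΔCT against untreated tetracycline-free control; EC50 and EC90 computed.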

[2] = Cytotoxicity against human PBMC cells assessed as reduction in cell viability by MTT assay; format: cell-based
[3] = Cytotoxicity against human CEM cells assessed as reduction in cell viability by MTT assay; format: cell-based; settings: CEM (CCRF-CEM) cells
[4] = Cytotoxicity against African green monkey Vero cells assessed as reduction in cell viability by MTT assay; format: cell-based; settings: chlorocebus sabaeus
[5] = Cytotoxicity against human HepG2 cells assessed as reduction in cell viability by MTT assay; format: cell-based
[6] = Therapeutic index, ratio of CC50 for human HepG2 cells to IC50 for Hepatitis B virus infected in human HePAD38 cells; format: toxicity, cell-based; settings: read-out: Ratio CC50/IC50

Row | Compound | EC50 [1] | EC90 [1] | CC50 [2] | CC50 [3] | CC50 [4] | CC50 [5] | selectivity ratio [6]
1 | Cc1c(C(=O)C(=O)Nc2nc3ccccc3[nH]2)c(C)n(C)c1C(=O)Nc1ccc(F)c(F)c1 | 210 nM | 3440 nM | 90 µM | 35.8 µM | 46.9 µM | 74.9 µM | 
2 | Cc1c(C(=O)C(=O)Nc2nccs2)c(C)n(C)c1C(=O)Nc1ccc(F)c(F)c1 | 6 nM | 30 nM | > 100 µM | 26.8 µM | > 100 µM | 83.9 µM | 
3 | Cn1cc(C(=O)C(=O)NOC2CCCC2)cc1C(=O)Nc1ccc(F)c(F)c1 | 560 nM | 2950 nM | ≥ 100 µM | 37.9 µM | 80.1 µM | > 100 µM | 
4 | Cc1c(C(=O)C(=O)N2CCN(C)CC2)c(C)n(C)c1C(=O)Nc1ccc(F)c(F)c1 | 5 nM | 100 nM | ≥ 100 µM | 24.7 µM | ≥ 100 µM | 95.4 µM | 
5 | Cn1cc(C(=O)C(=O)NCc2ccccc2)cc1C(=O)Nc1ccc(F)c(F)c1 | 410 nM | 7950 nM | > 100 µM | > 100 µM | 62.4 µM | > 100 µM | 
6 | Cn1cc(C(=O)C(=O)NCC#N)cc1C(=O)Nc1ccc(F)c(F)c1 | 5160 nM | 10000 nM | > 100 µM | > 100 µM | 91.4 µM | > 100 µM | 
7 | Cn1cc(C(=O)C(=O)N2CCOCC2)cc1C(=O)Nc1ccc(F)c(F)c1 | 1100 nM | 4620 nM | > 100 µM | > 100 µM | 41.9 µM | 93.9 µM | 
8 | C=C1[C@H](CO)[C@@H](O)C[C@@H]1n1cnc2c(=O)[nH]c(N)nc21 | 0.6 nM | 11 nM | 15.7 µM | > 100 µM | > 100 µM | > 100 µM | 
9 | Cc1c(C(=O)C(=O)Nc2ccccn2)c(C)n(C)c1C(=O)Nc1ccc(F)c(F)c1 | 4 nM | 60 nM | > 100 µM | 14.6 µM | > 100 µM | 83.7 µM | 
10 | C#CCNC(=O)C(=O)c1cc(C(=O)Nc2ccc(F)c(F)c2)n(C)c1 | 5600 nM | > 10000 nM | 57.9 µM | 70.3 µM | 89 µM | > 100 µM | 
11 | Cc1c(C(=O)C(=O)NCc2nccn2C)c(C)n(C)c1C(=O)Nc1ccc(F)c(F)c1 | 10 nM | 170 nM | > 100 µM | 46.9 µM | 50.6 µM | 34.7 µM | 
12 | CCN(CC)C(=O)C(=O)c1c(C)c(C(=O)Nc2ccc(F)c(F)c2)n(C)c1C | 580 nM | 5640 nM | 91.7 µM | 16.8 µM | > 100 µM | 89.9 µM | 
13 | Cn1cc(C(=O)C(=O)Nc2nccs2)cc1C(=O)Nc1ccc(F)c(F)c1 | 470 nM | 4100 nM | > 100 µM | > 100 µM | 31.2 µM | > 100 µM | 
14 | O=C(Nc1ccc(F)c(F)c1)c1cc(S(=O)(=O)N2CC(F)(F)C2)ccc1F | 1200 nM | 6300 nM |  |  |  |  | 
15 | C=CCNC(=O)C(=O)c1cc(C(=O)Nc2ccc(F)c(F)c2)n(C)c1 | 90 nM | 3050 nM | > 100 µM | > 100 µM | 68.1 µM | > 100 µM | 
16 | Cc1c(C(=O)C(=O)NCc2ccccn2)c(C)n(C)c1C(=O)Nc1ccc(F)c(F)c1 | 160 nM | 2020 nM | > 100 µM | 38.4 µM | 9.6 µM | 7.2 µM | 
17 | Nc1ccn([C@@H]2CS[C@H](CO)O2)c(=O)n1 [LAMIVUDINE] | 410 nM | 1650 nM | > 100 µM | > 100 µM | > 100 µM | > 100 µM | 
18 | C#CCNC(=O)C(=O)c1c(C)c(C(=O)Nc2ccc(F)c(F)c2)n(C)c1C | 3 nM | 14 nM | > 100 µM | > 100 µM | 46.4 µM | > 100 µM | > 33300
19 | CCOC(=O)C1=C(CN2CCOCC2)NC(c2nccs2)=NC1c1ccc(F)cc1Br (centres undefined) | 80 nM | 280 nM |  |  |  |  | 
20 | Cn1cc(C(=O)C(=O)Nc2ccccc2)cc1C(=O)Nc1ccc(F)c(F)c1 | 80 nM | 1800 nM | > 100 µM | > 100 µM | 13.4 µM | > 100 µM | 
21 | Cn1cc(C(=O)C(=O)N2CC(F)(F)C2)cc1C(=O)Nc1ccc(F)c(F)c1 | 3800 nM | 9670 nM | > 100 µM | > 100 µM | > 100 µM | > 100 µM | 
